The text below walks through data of ChEMBL document CHEMBL1122578, “A colon-specific drug-delivery system based on drug glycosides and the glycosidases of colonic bacteria” (J Med Chem, 1984).

Common to all, as to format: functional, organism-based
Assay [1] relates to Rattus norvegicus. Kind of assay: Recovery of glucoside from cecum at 3h after administration of 7.5 mg of the compound. The conditions noted are these: Caecum. The method in brief: (§1)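 Male Sprague-Dawley rats (ca. 250 g), fasted 16 h, water withdrawn ≥30 min before dosing; glucoside 7.5 mg by gastric intubation in 0.5 mL water/95% EtOH (3:1). Killed by CO2 then thoracotomy at 3–6 h; small intestine and cecum removed. Contents (MeOH) and tissues (0.01 M KH2PO4) homogenized with internal-standard steroid, centrifuged, filtered, quantified by C-18 HPLC-UV (MeOH/0.01 M KH2PO4 56.5:43.5); mean of four animals.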

Assay [2] concerns Rattus norvegicus. Kind of assay: Recovery of glucoside from cecum at 4 hr after administration of 7.5 mg of the compound. The conditions noted are these: Caecum. The method in brief:
as §1

For assay [3], the system named is Rattus norvegicus. The experiment in a line: Recovery of glucoside from small intestine at 3h after administration of 7.5 mg of the compound. The method in brief:
as §1

For assay [4], the system named is Rattus norvegicus. Kind of assay: Recovery of glucoside from small intestine at 5 hr after administration of 7.5 mg of the compound. The method in brief: as §1
Assay [5] concerns Rattus norvegicus. Kind of assay: Recovery of glucoside from small intestine at 6 hr after administration of 7.5 mg of the compound. The method in brief: as §1
Assay [6] concerns Rattus norvegicus. Kind of assay: Recovery of glucoside from small intestine at 4 hr after administration of 7.5 mg of the compound. The method in brief: as §1
Assay [7] has as its system Rattus norvegicus. The experiment in a line: Recovery of glucoside from cecum at 5 hr after administration of 7.5 mg of the compound. The conditions noted are these: Caecum. The method in brief:
as §1

Assay [8] deals with Rattus norvegicus. The experiment in a line: Recovery of glucoside from cecum at 6 hr after administration of 7.5 mg of the compound. The conditions noted are these: Caecum. The method in brief:
as §1

The test system of assay [9] is Rattus norvegicus. The experiment in a line: Recovery of steroid from small intestine at 5 hr after administration of 7.5 mg of the compound. The method in brief: as §1
In assay [10] the test system is Rattus norvegicus. Kind of assay: Recovery of steroid from cecum at 5 hr after administration of 7.5 mg of the compound. The conditions noted are these: Caecum. The method in brief: as §1
Assay [11] concerns Rattus norvegicus. The experiment in a line: Recovery of steroid from cecum at 4 hr after administration of 7.5 mg of the compound. As to conditions: Caecum. The method in brief: as §1
The test system of assay [12] is Rattus norvegicus. Kind of assay: Recovery of steroid from small intestine at 6 hr after administration of 7.5 mg of the compound. The method in brief: as §1
Assay [13] concerns Rattus norvegicus. The experiment in a line: Recovery of steroid from cecum at 3h after administration of 7.5 mg of the compound. The conditions noted are these: Caecum. The method in brief:
as §1

The subject of assay [14] is Rattus norvegicus. Kind of assay: Recovery of steroid from small intestine at 3h after administration of 7.5 mg of the compound. The method in brief:
as §1

Assay [15] relates to Rattus norvegicus. The experiment in a line: Recovery of steroid from small intestine at 4 hr after administration of 7.5 mg of the compound. The method in brief: as §1
Assay [16] concerns Rattus norvegicus. Kind of assay: Recovery of steroid from cecum at 6 hr after administration of 7.5 mg of the compound. As to conditions: Caecum. The method in brief:
as §1

Assay [17] concerns Rattus norvegicus. The experiment in a line: Recovery of glucoside from cecum at 3h after administration of 7.5 mg. As to conditions: Caecum. The method in brief: as §1

`C[C@]12C=CC(=O)C=C1CC[C@@H]1[C@@H]2C(O)C[C@@]2(C)[C@H]1CC[C@]2(O)C(=O)CO[C@@H]1O[C@H](CO)[C@@H](O)[C@H](O)[C@H]1O` (some centres not stated): the Recovery in [1] amounted to 0 mg; in assay [2], 0 mg; in [3], 1.57 mg; in assay [4] it was 0.19 mg; in assay [5], 0.18 mg; in [6], 1.73 mg. Moreover, the Recovery was 0 mg in [7] and 0.06 mg in [8].
On to `C[C@@H]1C[C@H]2[C@@H]3CCC4=CC(=O)C=C[C@]4(C)[C@@]3(F)[C@@H](O)C[C@]2(C)[C@@]1(O)C(=O)CO`, for which the Recovery turned out to be 0.12 mg in assay [9]; 2.24 mg in [10]; 0.05 mg in assay [11]; 0.18 mg in assay [12]; 0.09 mg in assay [13]; 0.13 mg in assay [14]. For the same compound, the Recovery in assay [15] amounted to 0.11 mg; in assay [16] it was 1.66 mg.
As to `C[C@]12C=CC(=O)C=C1CC[C@@H]1[C@@H]2[C@@H](O)C[C@@]2(C)[C@H]1CC[C@]2(O)C(=O)CO`, the Recovery in assay [9] was 0.09 mg; in assay [10], 0.57 mg; in assay [11], 0 mg; in assay [12], 0.03 mg; in assay [13], 0 mg; in [14], 0.3 mg. The Recovery in assay [15] was 0.18 mg; in assay [16] it was 0.29 mg.
Regarding `C[C@@H]1CC2C3CCC4=CC(=O)C=CC4(C)[C@@]3(F)C(O)CC2(C)[C@@]1(O)C(=O)CO[C@@H]1O[C@H](CO)[C@@H](O)[C@H](O)[C@H]1O` (some centres not stated), the Recovery in assay [2] was 0.02 mg; in assay [3] it was 5.61 mg; in assay [4] it was 0.24 mg; in [5] it was 0.94 mg; in assay [6] it was 5 mg; in assay [17], 0.21 mg. Moreover, the Recovery turned out to be 0.23 mg in [7] and 0.04 mg in [8].
